Screening data: PubChem, Columbia University Molecular Screening Center
This excerpt belongs to a sample that is enriched for hits.
Insulin prom act – TRM-6 insulin promoter activation; TRM-6 cells (human fetal islet line), insulin promoter eGFP reporter, imaging; plate-scaled: unstimulated 0, stimulated control 100; 0.81% of 130,000 active; activation, % at 2 µM;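 active = activation at 2 µM above a set limit, confirmed on inspection of the cell images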;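 also: share of cells whose green reporter signal exceeds an intensity cutoff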
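System – TRM-6 insulin promoter–eGFP reporter cells · Probe or stimulus – 0.75 µM tamoxifen as reporter inducer · Dosing – single-point 2 µM compound dose · Incubation – tamoxifen pre-incubation 15 h overnight, then compound exposure 48 h at 37 °C · Measured by – fixed-cell fluorescence microscopy, eGFP plus Hoechst · Evaluation – percent GFP-positive cells normalized to per-plate controls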
* hit, by the source's call.

Results for Cc1ccc(Cn2nnc3c(=O)n(CC(=O)NCc4ccccc4)cnc32)cc1 ?
Insulin prom act: -10

How did CCOC(=O)C1(Cc2ccc(Cl)cc2)CCN(C(=O)c2sc(C)nc2C)CC1 do in these assays?
Insulin prom act: -9

Results for Cc1nonc1NC(=O)CSc1nc2c(C)cccc2cc1C#N ?
Insulin prom act: 809*

How did CCOc1ccc(N(CC(=O)Nc2ccccc2C(=O)NCc2ccco2)S(C)(=O)=O)cc1 do in these assays?
Insulin prom act: -3

Results for OCCc1ccc(-c2ccc(Cl)cc2)o1 ?
Insulin prom act: 450*

Results for CC(=O)Oc1ccc(N(C(C)=O)S(=O)(=O)c2cccs2)c2ccccc12 ?
Insulin prom act: -10

Results for O=C(CSc1nnc(-c2ccco2)o1)NC1CCCCC1 ?
Insulin prom act: 0

How did CN1\C(=C/C=C/C=C/C=[N+](C)C)C(C)(C)c2ccccc21 do in these assays?
Insulin prom act: 567*

How did C=CCN1C(=O)/C(=C\c2ccc(OC(=O)c3ccco3)c(OC)c2)SC1=S do in these assays?
Insulin prom act: 111

Results for Cc1cc(C)n(C(=O)CCCn2nc(C)c([N+](=O)[O-])c2C)n1 ?
Insulin prom act: 0

How did Nc1c(C(=O)Nc2nc3ccccc3s2)sc2nc(-c3cccs3)ccc12 do in these assays?
Insulin prom act: 196*

What do the screens show for `Cc1ccc(CSc2nnc(-c3ccncc3)o2)c(C)c1`?
Insulin prom act: 4

What do the screens show for `O=C(c1ccccc1Nc1ccc(SC(F)F)cc1)N1CCCCCC1`?
Insulin prom act: 0

What do the screens show for `Cc1ccc(CN(Cc2ccco2)S(=O)(=O)c2ccc(S(=O)(=O)NCC3CCCO3)cc2)cc1` (stereo unspecified)?
Insulin prom act: 0

What do the screens show for `N#C/C(=C/c1ccc(N2CCCCCC2)o1)c1cccc(F)c1`?
Insulin prom act: 1

What do the screens show for `CC1CCCC(C)N1C(=O)CSc1nnc(-c2cccs2)o1` (stereo unspecified)?
Insulin prom act: 3

Results for O=C(Nc1cccc2c1C(=O)NC2=O)c1ccc(N2C(=O)CCC2=O)cc1 ?
Insulin prom act: -5

Results for COc1ccc([N+](=O)[O-])cc1NC(=O)COC(=O)C=C(C)C ?
Insulin prom act: 0

How did Cc1ccc(CC2S/C(=N/c3ccccn3)NC2=O)cc1 (stereo unspecified) do in these assays?
Insulin prom act: 0

How did Cn1c(Cn2c(=O)sc3ccccc32)nnc1SCC(=O)Nc1ccccc1 do in these assays?
Insulin prom act: 12

Results for Cc1c(C(=O)NN)nn(-c2ccc(Cl)cc2)c(=O)c1C#N ?
Insulin prom act: 0

Results for COc1ccccc1OCC(=O)Nc1ccc(N2CCCCC2)cc1 ?
Insulin prom act: -9

What do the screens show for `CCOCCc1nnc(NC(=O)Cc2ccccc2)s1`?
Insulin prom act: 0

Results for O=C1/C(=C\c2ccco2)SC(=S)N1Cc1ccccc1 ?
Insulin prom act: 150*

How did CCN1CCCc2cc(CN(CCN3CCOCC3)C(=S)Nc3ccc(OC)c(OC)c3)ccc21 do in these assays?
Insulin prom act: 425*

How did CCCCCCOC(=O)Nc1ccc(S(=O)(=O)Nc2cccc([N+](=O)[O-])c2)cc1 do in these assays?
Insulin prom act: 7

How did COCCCN(C(=O)Nc1cccc(Cl)c1)C(C)c1ccccn1 (stereo unspecified) do in these assays?
Insulin prom act: 642*

What do the screens show for `CSc1ccccc1C(=O)C1CCCN(C(=O)CCc2cccnc2)C1` (stereo unspecified)?
Insulin prom act: 0

Results for Cc1cc(=O)n2[nH]c(NCc3ccccc3F)nc2n1 ?
Insulin prom act: 0

How did Cc1nnc2c(-c3ccccc3)nc3ccccc3n12 do in these assays?
Insulin prom act: 9

What do the screens show for `NC(=O)C(c1ccc(Cl)cc1Cl)c1ncc(C(F)(F)F)cc1Cl` (stereo unspecified)?
Insulin prom act: -3

How did CN(C)c1ccc(C(=S)N2CCOCC2)cc1 do in these assays?
Insulin prom act: 150*

Results for COc1ccccc1NC(=S)N1CCn2cccc2C1c1cccnc1 (stereo unspecified) ?
Insulin prom act: 0

Results for CSc1nccc(-c2nn(-c3ccc(C)cc3)ccc2=O)n1 ?
Insulin prom act: -8

What do the screens show for `C=CCn1c(SCC(=O)NCc2ccc3c(c2)OCO3)nnc1-c1cccnc1`?
Insulin prom act: -76

What do the screens show for `O=C(Nc1ccccc1N1CCOCC1)c1ccccc1NS(=O)(=O)c1ccc(F)cc1`?
Insulin prom act: 8

How did O=C(Nc1cc(S(=O)(=O)N2CCCC2)ccc1OCC(F)(F)F)c1ccc(F)cc1 do in these assays?
Insulin prom act: -7

How did CNC(=O)c1nnsc1S(=O)(=O)c1ccc(Cl)cc1 do in these assays?
Insulin prom act: 754*

How did CCCOc1ccc2c3c(c(=O)oc2c1OCCC)CCCC3 do in these assays?
Insulin prom act: 0

What do the screens show for `Cc1cccc(NC(=S)N(Cc2cccs2)Cc2cc3cc(C)ccc3[nH]c2=O)c1`?
Insulin prom act: -8

Results for Cc1ccc(/C=N/N(Cc2ccccc2)c2ccccc2)o1 ?
Insulin prom act: 8

How did COc1cc(S(=O)(=O)Nc2ccc(C)cc2)ccc1N=Cc1c(C)[nH]n(-c2ccccc2)c1=O do in these assays?
Insulin prom act: -72

Results for COc1ccc(NC(=S)NNC(=O)c2nnn(-c3ccccc3)c2C)cc1 ?
Insulin prom act: 3

How did Cc1ccc(NS(=O)(=O)c2ccc(CCC(=O)N3CCOCC3)cc2)cc1 do in these assays?
Insulin prom act: 188

How did Cc1cc(C)n(C2CC(=O)N(c3ccccc3)C2=O)n1 (stereo unspecified) do in these assays?
Insulin prom act: 8

What do the screens show for `Cc1ccccc1N1C(=O)CC2(CCCC2)CC1=O`?
Insulin prom act: 115

What do the screens show for `c1ccc(Oc2cc(-n3cccn3)ncn2)cc1`?
Insulin prom act: 9

What do the screens show for `COC(=O)c1c(C(=O)OC)c(-c2ccc(Cl)cc2)n2c1CS(=O)(=O)C2`?
Insulin prom act: 0

Results for CCOc1ccc(N(Cc2ccccc2F)C2=NC3CS(=O)(=O)CC3S2)cc1 (stereo unspecified) ?
Insulin prom act: -73

Results for CCn1c(Cc2ccccc2)nnc1SCC(=O)Nc1ccc(N2CCOCC2)c(Cl)c1 ?
Insulin prom act: 377

What do the screens show for `Cc1nc([N+](=O)[O-])c(C(=O)OCc2ccccc2F)n1C`?
Insulin prom act: 6

What do the screens show for `O=C(CCCNC(=O)/C(=C\c1ccccc1F)NC(=O)c1ccccc1)OCc1ccccc1`?
Insulin prom act: 257*

Results for COC(=O)c1cn(NC(=O)c2cccc(F)c2)c(=O)c2ccccc12 ?
Insulin prom act: -6

What do the screens show for `COc1ccc(Nc2nc(-c3cccs3)cs2)cc1`?
Insulin prom act: 6

Results for Cc1ccccc1CN1CCN(S(C)(=O)=O)CC1 ?
Insulin prom act: 444*

What do the screens show for `COC(=O)c1ccsc1-n1cc(C#N)c(=O)n(C)c1=O`?
Insulin prom act: 9

Results for Cc1cc(C)nc(SCC(=O)N/N=C/c2cccn2-c2ccc(O)cc2)n1 ?
Insulin prom act: 106*
